ChEMBL document CHEMBL1136723, “A novel atypical retinoid endowed with proapoptotic and antitumor activity” (J Med Chem, 2003)

Legend:
[1] = system: GBM; assay: Antiproliferative effect of compound on GBM cell line expressing mutant p53; type: functional, cell-based; conditions: Homo sapiens
Summary of the method: (§1)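 Human tumor cell lines exposed to drug for 72 h. Growth was measured by cell counting. IC50, the concentration giving 50% inhibition of cell growth, was read from dose–response curves.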

[2] = system: SAOS-2; assay: Antiproliferative effect of compound on SAOS cell line; type: functional, cell-based; conditions: Homo sapiens; summary of the method: as §1
[3] = system: IGROV-1; assay: (§2) Apoptosis was determined my morphological analysis of propidium-iodide-stained cells following 48 hr exposure to IC80 (0.5 uM), value expressed as percentage of apoptotic cells versus total cell number; type: functional, Homo sapiens
[4] = system: DU-145; assay: as §2; type: functional, Homo sapiens
[5] = system: LNCaP; assay: Antiproliferative effect of compound on LNcaP cell line expressing wild-type p53; type: functional, cell-based; conditions: Homo sapiens; summary of the method: as §1
[6] = system: NCI-H460; assay: Antiproliferative effect of compound on H460 cell line expressing wild-type p53; type: functional, cell-based; conditions: Homo sapiens; summary of the method: as §1
[7] = system: Me665/2/21; assay: Antiproliferative effect of compound on Me665/2/21 cell line expressing mutant p53; type: functional, cell-based; conditions: Homo sapiens; summary of the method: as §1
[8] = system: IGROV-1; assay: (§3) Apoptosis was determined my morphological analysis of propidium-iodide-stained cells following 72 hr exposure to IC80 (0.5 uM), value expressed as percentage of apoptotic cells versus total cell number; type: functional, Homo sapiens
[9] = system: DU-145; assay: as §3; type: functional, Homo sapiens
[10] = system: A-431; assay: Antiproliferative effect of compound on A431 cell line expressing mutant p53; type: functional, cell-based; conditions: Homo sapiens; summary of the method: as §1
[11] = system: LoVo; assay: Antiproliferative effect of compound on LoVo cell line expressing wild-type p53; type: functional, cell-based; conditions: Homo sapiens; summary of the method: as §1
[12] = system: PC-3; assay: Antiproliferative effect of compound on PC3 cell line; type: functional, cell-based; conditions: Homo sapiens; summary of the method: as §1
[13] = system: U2OS; assay: Antiproliferative effect of compound on U2OS cell line expressing wild-type p53; type: functional, cell-based; conditions: Homo sapiens; summary of the method: as §1
[14] = system: HCT-116; assay: Antiproliferative effect of compound on HCT116 cell line expressing wild-type p53; type: functional, cell-based; conditions: Homo sapiens; summary of the method: as §1
[15] = system: DU-145; assay: Antiproliferative effect of compound on DU145 cell line expressing mutant p53; type: functional, cell-based; conditions: Homo sapiens; summary of the method: as §1
[16] = system: IGROV-1; assay: (§4) Apoptosis was determined my morphological analysis of propidium-iodide-stained cells following 24 hr exposure to IC80 (0.5 uM), value expressed as percentage of apoptotic cells versus total cell number; type: functional, Homo sapiens
[17] = system: DU-145; assay: as §4; type: functional, Homo sapiens
[18] = system: IGROV-1; assay: Antiproliferative effect of compound on IGROV-1 cell line expressing wild-type p53; type: functional, cell-based; conditions: Homo sapiens; summary of the method: as §1
[19] = system: A2780; assay: Antiproliferative effect of compound on A2780/DX cell line; type: functional, cell-based; conditions: Homo sapiens; summary of the method: as §1

| IC50 [5] [nM] | IC50 [6] [nM] | IC50 [10] [nM] | IC50 [11] [nM] | IC50 [12] [nM] | IC50 [13] [nM] | IC50 [14] [nM] | IC50 [15] [nM] | IC50 [19] [nM] | SMILES | IC50 [1] [nM] | IC50 [2] [nM] | Apoptosis [3] [%] | Apoptosis [4] [%] | IC50 [7] [nM] | Apoptosis [8] [%] | Apoptosis [9] [%] | Apoptosis [16] [%] | Apoptosis [17] [%] | IC50 [18] [nM] |
| --- | --- | --- | --- | --- | --- | --- | --- | --- | --- | --- | --- | --- | --- | --- | --- | --- | --- | --- | --- |
| 320 | 430 | 510 | 490 | 430 | 440 | 680 | 280 | – | O=C(O)c1ccc2cc(-c3ccc(O)c(C45CC6CC(CC(C6)C4)C5)c3)ccc2c1 [O-DEMETHYLATED ADAPALENE] | 550 | 670 | 15 | 33 | 420 | 38 | 30 | 22 | 16 | 350 |
| 120 | 190 | 250 | 150 | 210 | 260 | 320 | 100 | 100 | O=C(O)/C=C/c1ccc(-c2ccc(O)c(C34CC5CC(CC(C5)C3)C4)c2)cc1 [ADAROTENE] | 180 | 250 | 46 | 44 | 250 | 44 | 50 | 42 | 24 | 230 |
